Laboratory results as given in ChEMBL document CHEMBL3734675, “Synthesis, antimycobacterial and antibacterial activity of fluoroquinolone derivatives containing an 3-alkoxyimino-4-(cyclopropylanimo)methylpyrrolidine moiety” (2015).
Values after ≈ are worked out from the molar mass of the structure shown.

Key:
Format in all cases: functional
[1] = test system: Staphylococcus epidermidis; assay: Antibacterial activity against methicillin-sensitive Staphylococcus epidermidis 14-2 after 18 to 24 hrs by two-fold serial dilution method
Procedure, shortened: (§1)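 Twofold serial dilution in agar media against Gram-positive and Gram-negative strains. Plates incubated at 35 °C for 18–24 h. MIC read as the lowest compound concentration giving complete inhibition of bacterial growth.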

[2] = test system: Enterococcus faecium; assay: Antibacterial activity against Enterococcus faecium 14-5 after 18 to 24 hrs by two-fold serial dilution method; procedure, shortened: as §1
[3] = test system: Escherichia coli; assay: Antibacterial activity against extended-spectrum beta-lactamase producing Escherichia coli 14-2 after 18 to 24 hrs by two-fold serial dilution method; procedure, shortened: as §1
[4] = test system: Staphylococcus aureus; assay: Antibacterial activity against methicillin-sensitive Staphylococcus aureus 14-1 after 18 to 24 hrs by two-fold serial dilution method; procedure, shortened: as §1
[5] = test system: Pseudomonas aeruginosa; assay: Antibacterial activity against Pseudomonas aeruginosa 14-15 after 18 to 24 hrs by two-fold serial dilution method; procedure, shortened: as §1
[6] = test system: Pseudomonas aeruginosa; assay: Antibacterial activity against Pseudomonas aeruginosa ATCC 27853 after 18 to 24 hrs by two-fold serial dilution method; procedure, shortened: as §1
[7] = test system: Staphylococcus aureus; assay: Antibacterial activity against methicillin-resistant Staphylococcus aureus 14-4 after 18 to 24 hrs by two-fold serial dilution method
Procedure, shortened: (§2)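 Agar media, standard twofold serial dilution. MIC is the lowest concentration giving complete inhibition of bacterial growth after incubation at 35 °C for 18–24 h. Ciprofloxacin and levofloxacin were run as comparators.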

[8] = test system: Pseudomonas aeruginosa; assay: Antibacterial activity against Pseudomonas aeruginosa 14-14 after 18 to 24 hrs by two-fold serial dilution method; procedure, shortened: as §1
[9] = test system: Escherichia coli; assay: Antibacterial activity against extended-spectrum beta-lactamase producing Escherichia coli 14-1 after 18 to 24 hrs by two-fold serial dilution method; procedure, shortened: as §1
[10] = test system: Klebsiella pneumoniae; assay: Antibacterial activity against Klebsiella pneumoniae 14-4 after 18 to 24 hrs by two-fold serial dilution method; procedure, shortened: as §1
[11] = test system: Enterococcus faecalis; assay: Antibacterial activity against Enterococcus faecalis 14-2 after 18 to 24 hrs by two-fold serial dilution method; procedure, shortened: as §1
[12] = test system: Escherichia coli; assay: Antibacterial activity against Escherichia coli 14-1 after 18 to 24 hrs by two-fold serial dilution method; procedure, shortened: as §1
[13] = test system: Klebsiella pneumoniae; assay: Antibacterial activity against extended-spectrum beta-lactamase producing Klebsiella pneumoniae 14-17 after 18 to 24 hrs by two-fold serial dilution method; procedure, shortened: as §1
[14] = test system: Enterococcus faecalis; assay: Antibacterial activity against Enterococcus faecalis 14-1 after 18 to 24 hrs by two-fold serial dilution method; procedure, shortened: as §1
[15] = test system: Staphylococcus aureus; assay: Antibacterial activity against methicillin-resistant Staphylococcus aureus 14-5 after 18 to 24 hrs by two-fold serial dilution method; procedure, shortened: as §2
[16] = test system: Klebsiella pneumoniae; assay: Antibacterial activity against extended-spectrum beta-lactamase producing Klebsiella pneumoniae 14-19 after 18 to 24 hrs by two-fold serial dilution method; procedure, shortened: as §1
[17] = test system: Staphylococcus epidermidis; assay: Antibacterial activity against methicillin-resistant Staphylococcus epidermidis 14-37 after 18 to 24 hrs by two-fold serial dilution method; procedure, shortened: as §2
[18] = test system: Staphylococcus epidermidis; assay: Antibacterial activity against methicillin-resistant Staphylococcus epidermidis 14-21 after 18 to 24 hrs by two-fold serial dilution method; procedure, shortened: as §2
[19] = test system: Enterococcus faecium; assay: Antibacterial activity against Enterococcus faecium 14-2 after 18 to 24 hrs by two-fold serial dilution method; procedure, shortened: as §1
[20] = test system: Klebsiella pneumoniae; assay: Antibacterial activity against extended-spectrum beta-lactamase producing Klebsiella pneumoniae 14-18 after 18 to 24 hrs by two-fold serial dilution method; procedure, shortened: as §1
[21] = test system: Staphylococcus aureus; assay: Antibacterial activity against Staphylococcus aureus CMCC 26003 after 18 to 24 hrs by two-fold serial dilution method; procedure, shortened: as §1
[22] = test system: Enterococcus faecium; assay: Antibacterial activity against Enterococcus faecium 14-6 after 18 to 24 hrs by two-fold serial dilution method; procedure, shortened: as §1
[23] = test system: Pseudomonas aeruginosa; assay: Antibacterial activity against Pseudomonas aeruginosa 14-16 after 18 to 24 hrs by two-fold serial dilution method; procedure, shortened: as §1
[24] = test system: Staphylococcus aureus; assay: Antibacterial activity against methicillin-sensitive Staphylococcus aureus 14-4 after 18 to 24 hrs by two-fold serial dilution method; procedure, shortened: as §1
[25] = test system: Klebsiella pneumoniae; assay: Antibacterial activity against Klebsiella pneumoniae 14-2 after 18 to 24 hrs by two-fold serial dilution method; procedure, shortened: as §1
[26] = test system: Streptococcus pneumoniae; assay: Antibacterial activity against methicillin-resistant Streptococcus pneumoniae ATCC 19615 after 18 to 24 hrs by two-fold serial dilution method; procedure, shortened: as §2
[27] = test system: Escherichia coli; assay: Antibacterial activity against Escherichia coli 14-2 after 18 to 24 hrs by two-fold serial dilution method; procedure, shortened: as §1
[28] = test system: Escherichia coli; assay: Antibacterial activity against Escherichia coli ATCC 25922 after 18 to 24 hrs by two-fold serial dilution method; procedure, shortened: as §1
[29] = test system: Klebsiella pneumoniae; assay: Antibacterial activity against Klebsiella pneumoniae 14-1 after 18 to 24 hrs by two-fold serial dilution method; procedure, shortened: as §1
[30] = test system: Staphylococcus epidermidis; assay: Antibacterial activity against methicillin-resistant Staphylococcus epidermidis 14-22 after 18 to 24 hrs by two-fold serial dilution method; procedure, shortened: as §2
[31] = test system: Klebsiella pneumoniae; assay: Antibacterial activity against Klebsiella pneumoniae 14-3 after 18 to 24 hrs by two-fold serial dilution method; procedure, shortened: as §1
[32] = test system: Staphylococcus epidermidis; assay: Antibacterial activity against methicillin-resistant Staphylococcus epidermidis 14-39 after 18 to 24 hrs by two-fold serial dilution method; procedure, shortened: as §2
[33] = test system: Staphylococcus aureus; assay: Antibacterial activity against methicillin-sensitive Staphylococcus aureus 14-3 after 18 to 24 hrs by two-fold serial dilution method; procedure, shortened: as §1
[34] = test system: Pseudomonas aeruginosa; assay: Antibacterial activity against Pseudomonas aeruginosa 14-9 after 18 to 24 hrs by two-fold serial dilution method; procedure, shortened: as §1

Compound	MIC [1] [µg/mL]	MIC [2] [µg/mL]	MIC [4] [µg/mL]	MIC [7] [µg/mL]	MIC [10] [µg/mL]	MIC [11] [µg/mL]	MIC [14] [µg/mL]	MIC [16] [µg/mL]	MIC [17] [µg/mL]	MIC [18] [µg/mL]	MIC [19] [µg/mL]	MIC [21] [µg/mL]	MIC [22] [µg/mL]	MIC [24] [µg/mL]	MIC [25] [µg/mL]	MIC [28] [µg/mL]	MIC [29] [µg/mL]	MIC [30] [µg/mL]	MIC [31] [µg/mL]	MIC [32] [µg/mL]	further results
CC1(CNC2CC2)CN(c2nc3c(cc2F)c(=O)c(C(=O)O)cn3C2CC2)C/C1=N/OCc1ccccc1 (configuration not stated)	16 (≈ 30.8 µM)	2 (≈ 3.85 µM)	2 (≈ 3.85 µM)	2 (≈ 3.85 µM)	> 128	0.25 (≈ 0.481 µM)	64 (≈ 123 µM)	128 (≈ 246 µM)	2 (≈ 3.85 µM)	8 (≈ 15.4 µM)	4 (≈ 7.7 µM)	< 0.008	4 (≈ 7.7 µM)	0.5 (≈ 0.962 µM)	64 (≈ 123 µM)	1 (≈ 1.92 µM)	64 (≈ 123 µM)	4 (≈ 7.7 µM)	> 128	2 (≈ 3.85 µM)	MIC [3]: > 128 µg/mL; MIC [5]: 128 µg/mL (≈ 246 µM); MIC [6]: 64 µg/mL (≈ 123 µM); MIC [8]: 128 µg/mL (≈ 246 µM); MIC [9]: 32 µg/mL (≈ 61.6 µM); MIC [12]: > 128 µg/mL; MIC [13]: 128 µg/mL (≈ 246 µM); MIC [15]: 2 µg/mL (≈ 3.85 µM); MIC [20]: 128 µg/mL (≈ 246 µM); MIC [23]: 128 µg/mL (≈ 246 µM); MIC [26]: 0.5 µg/mL (≈ 0.962 µM); MIC [27]: > 128 µg/mL; MIC [33]: 0.5 µg/mL (≈ 0.962 µM); MIC [34]: 64 µg/mL (≈ 123 µM)
O=C(O)c1cn(C2CC2)c2cc(N3CCNCC3)c(F)cc2c1=O [CIPROFLOXACIN]	> 128	128 (≈ 386 µM)	32 (≈ 96.6 µM)	> 128	32 (≈ 96.6 µM)	1 (≈ 3.02 µM)	64 (≈ 193 µM)	64 (≈ 193 µM)	128 (≈ 386 µM)	64 (≈ 193 µM)	32 (≈ 96.6 µM)	0.5 (≈ 1.51 µM)	> 128	0.5 (≈ 1.51 µM)	16 (≈ 48.3 µM)	< 0.008	32 (≈ 96.6 µM)	128 (≈ 386 µM)	> 128	128 (≈ 386 µM)	MIC [5]: 1 µg/mL (≈ 3.02 µM); MIC [8]: 1 µg/mL (≈ 3.02 µM); MIC [13]: 0.5 µg/mL (≈ 1.51 µM); MIC [20]: 0.5 µg/mL (≈ 1.51 µM); MIC [23]: 1 µg/mL (≈ 3.02 µM); MIC [26]: 2 µg/mL (≈ 6.04 µM)
C[C@H]1COc2c(N3CCN(C)CC3)c(F)cc3c(=O)c(C(=O)O)cn1c23.C[C@H]1COc2c(N3CCN(C)CC3)c(F)cc3c(=O)c(C(=O)O)cn1c23.O [LEVOFLOXACIN]	> 128	64	8	64	16	1	128	64	64	64	32	0.25	64	0.5	8	0.125	16	32	32	64	MIC [3]: 8 µg/mL; MIC [9]: 4 µg/mL; MIC [12]: 8 µg/mL; MIC [15]: 8 µg/mL; MIC [27]: 8 µg/mL; MIC [33]: 0.125 µg/mL; MIC [34]: 0.5 µg/mL
